What was measured:
[1] = system: HeLa; test: Cytotoxicity against human HeLa cells assessed as reduction of cell survival after 72 hrs by MTT assay; assay type: functional, cell-based
How it was run: (§1)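 HeLa seeded at 7×10^3 and CFPAC at 10^4 per well in RPMI 1640 with 10% FCS under 5% CO2. After 24 h, exposure to compounds (aqueous 100 mM stock; final 1 mM to 1×10^-6 mM) for 72 or 96 h. MTT 2 h, formazan dissolved in 20% SDS/50% DMF pH 4.7, A570/650. Untreated cells = 100%; IC50 from dose-response curves, 2 independent experiments in triplicate.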

[2] = target: T1, Adenosine 5'-monophosphoramidase HINT1 (Homo sapiens, UniProt P49773); test: Drug level in human K562 cell lysate treated with 1 mM gemcitabine 5'-phosphoramidate assessed as HINT-1-mediated compound formation after 22 hrs by RP-HPLC analysis relative to control; assay type: ADME, cell-based; details: k562, 22 h
How it was run: (§2)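 K562 lysate from confluent cells, scraped and sonicated in PBS with protease inhibitors. Substrate 1 mM in 20 mM Na-HEPES pH 7.2, 0.5 mM MgCl2, with lysate protein, 22 h at 37 °C. Quenched on ice, heat-denatured, centrifuged. Supernatant analysed by C18 RP-HPLC (0–8% acetonitrile in 0.1 M TEAB pH 7.4, 20 min) at 260 nm. Peaks integrated; products identified by co-injection; mean ± SE, at least duplicate.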

[3] = system: CFPAC-1; test: Cytotoxicity against human CFPAC-1 cells assessed as reduction of cell survival after 96 hrs by MTT assay; assay type: functional, cell-based; details: CFPAC-1, 96 h; how it was run: as §1
[4] = system: HUVEC; test: Cytotoxicity against HUVEC assessed as cell after 48 hrs by MTT assay; assay type: cell-based; details: Homo sapiens
How it was run: (§3)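 HUVEC (from fresh umbilical cords, gelatin-coated dishes, RPMI 1640 with 20% FBS, heparin, ECGF) and K562 (RPMI 1640, 10% FCS) were seeded at 7×10^3 per well. After 24 h, exposure for 48 h to compounds from 100 mM aqueous stock, final 1 mM down to 1×10^-6 mM. MTT read at 570/650 nm; untreated = 100%; IC50 from dose-response curves, mean of 2 experiments in triplicate.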

[5] = system: HeLa; test: Cytotoxicity against human HeLa cells assessed as reduction of cell survival after 96 hrs by MTT assay; assay type: functional, cell-based; how it was run: as §1
[6] = system: CFPAC-1; test: Cytotoxicity against human CFPAC-1 cells assessed as reduction of cell survival after 72 hrs by MTT assay; assay type: functional, cell-based; details: CFPAC-1, 72 h; how it was run: as §1
[7] = system: K562; test: Cytotoxicity against human K562 cells assessed as reduction of cell survival after 48 hrs by MTT assay; assay type: functional, cell-based; details: K562, 48 h; how it was run: as §3
[8] = target: T1, Adenosine 5'-monophosphoramidase HINT1; test: Drug metabolism in human K562 cell lysate assessed as HINT-1-mediated compound formation by measuring retention time at 1 mM after 22 hrs by RP-HPLC analysis relative to control; assay type: ADME, cell-based; details: k562, 22 h, 1000 µM; how it was run: as §2
[9] = target: T1, Adenosine 5'-monophosphoramidase HINT1; test: Drug metabolism in human K562 cell lysate assessed as HINT-1-mediated compound dephosphorylation at 1 mM after 22 hrs by RP-HPLC analysis relative to control; assay type: ADME, cell-based; details: k562, 22 h, 1000 µM; how it was run: as §2
[10] = target: T2, Adenosine 5'-monophosphoramidase HINT1 (Oryctolagus cuniculus, UniProt P80912); test: Drug metabolism assessed as recombinant rabbit HINT1-mediated hydrolysis of NH2-pdFdC to pdFdC per ug protein at 0.2 mM by RP-HPLC analysis; assay type: ADME; details: 200 µM
How it was run: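 Recombinant Hint-1 expressed in E. coli BL21 from pSGA02-HINT, purified by AMP-agarose affinity; hydrolysis of NH2-pdFdC to pdFdC at 0.2 mM substrate, activity expressed per µg protein; products followed by RP-HPLC on C18 column with acetonitrile gradient in 0.1 M triethylammonium bicarbonate, pH 7.4, peak areas integrated.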

[11] = target: T2, Adenosine 5'-monophosphoramidase HINT1; test: Drug metabolism assessed as recombinant rabbit HINT1-mediated hydrolysis of NH2-pdFdC to pdFdC per ug protein at 1 mM by RP-HPLC analysis; assay type: ADME; details: 1000 µM
[12] = target: T1, Adenosine 5'-monophosphoramidase HINT1; test: Drug metabolism in human K562 cell lysate assessed as HINT-1-mediated gemcitabine 5'-monophosphate formation at 1 mM after 22 hrs by RP-HPLC analysis relative to control; assay type: ADME, cell-based; details: k562, 22 h, 1000 µM; how it was run: as §2
[13] = target: T1, Adenosine 5'-monophosphoramidase HINT1; test: Drug metabolism in human K562 cell lysate assessed as HINT-1-mediated gemcitabine formation at 1 mM after 22 hrs by RP-HPLC analysis relative to control; assay type: ADME, cell-based; details: k562, 22 h, 1000 µM; how it was run: as §2

T1 sequence (P49773 whole entry): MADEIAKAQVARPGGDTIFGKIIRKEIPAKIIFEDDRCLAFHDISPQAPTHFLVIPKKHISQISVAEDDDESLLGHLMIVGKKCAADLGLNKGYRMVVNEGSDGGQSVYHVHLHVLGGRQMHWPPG
T2 sequence (P80912 whole entry): as the sequence (P49773 whole entry) above, with R37Q, V65A, D69A, N91K, H122N counted along it

| Structure (SMILES) | IC50 [1] [nM] | Drug metabolism [2] | IC50 [3] [nM] | IC50 [4] [nM] | IC50 [5] [nM] | IC50 [6] [nM] | IC50 [7] [nM] | Retention_time [8] [min] | Drug metabolism [9] | Drug metabolism [10] [nmol/min/µg] | Drug metabolism [11] [nmol/min/µg] | Drug metabolism [12] | Drug metabolism [13] |
| --- | --- | --- | --- | --- | --- | --- | --- | --- | --- | --- | --- | --- | --- |
| Nc1ccn([C@@H]2O[C@H](CO)[C@@H](O)C2(F)F)c(=O)n1 [GEMCITABINE] | 10000 | metabolite_detected | 350 | 3 | 900 | 470 | 50 | 11.8 |  |  |  |  |  |
| Nc1ccn([C@@H]2O[C@H](COP(=O)(O)O)[C@@H](O)C2(F)F)c(=O)n1 |  | metabolite_detected |  |  |  |  |  | 11.1 | metabolite_detected |  |  |  |  |
| Nc1ccn([C@@H]2O[C@H](COP(N)(=O)O)[C@@H](O)C2(F)F)c(=O)n1 |  |  |  |  |  |  |  | 10.6 |  | 0.88 | 1.88 | metabolite_detected | metabolite_detected |

From ChEMBL document CHEMBL3232882, “N-Acyl-phosphoramidates as potential novel form of gemcitabine prodrugs” (Bioorg Med Chem, 2014)
